The values below come from ChEMBL document CHEMBL2150901, “Synthesis and biological activity of tricyclic cycloalkylimidazo-, pyrimido- and diazepinopurinediones” (Eur J Med Chem, 2011).

Active and inactive are the calls of the source. The calls are words filed in the database; no cut-off is given here.

The test system of data set [1] is Rattus norvegicus. The data set can be described thus: Neurotoxicity in Sprague-Dawley albino rat assessed as minimal motor impairment at 30 mg/kg, po after 4 hrs by rotorod test. The format is toxicity, organism-based. As to conditions: in vivo. More on the design: dose 30 mg/kg, route oral. In short, it runs like this:
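Male Sprague-Dawley albino rats (100–150 g), groups of 4, dosed orally with a suspension in 0.5% methylcellulose/water. Neurotoxicity was scored as minimal motor impairment on the rotorod at 0.25, 0.5, 1 and 4 h. Results are reported as animals showing toxicity per animals tested.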

Data set [2] concerns the target T1, Adenosine receptor A2a (Homo sapiens, UniProt P29274). The data set can be described thus: Antagonist activity human recombinant adenosine A2A receptor expressed in CHO cells assessed as inhibition of NECA-mediated [3H]cAMP accumulation after 15 mins by liquid scintillation counting. The class given is functional, cell-based. In short, it runs like this:
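Stably transfected CHO cells (human A2A), 200,000 cells/well, washed and preincubated 2 h at 37 °C in HBSS (pH 7.3) with 1 U/ml adenosine deaminase. Ro20-1724 (final 40 µM) added for 15 min. NECA dilutions ± a single test concentration in HBSS with 5% DMSO, in triplicate, for 15 min. Hot-lysis; cAMP quantified by [3H]cAMP competition against a standard curve; three separate experiments.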

The test system of data set [3] is Mus musculus. The data set can be described thus: Anticonvulsant activity in F1 albino mouse assessed as protection against subcutaneous pentylenetetrazole-induced seizures at 300 mg/kg, ip after 4 hrs. The class given is functional, organism-based. More on the design: dose 300 mg/kg. In outline: (§1)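 Male albino F-1 mice (18–25 g), groups of 1–5 (rotorod 2–8). Compound given ip as a suspension in 0.5% methylcellulose at 30, 100 and 300 mg/kg. Seizures by maximal electroshock or subcutaneous pentylenetetrazole; neurotoxicity by rotorod. Read at 0.5 and 4 h, with some at 0.25, 1 and 2 h. Value is the minimum active dose, with protected (or toxic)/tested animals.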

The target in data set [4] is T1, Adenosine receptor A2a. The experiment in a line: Displacement of [3H]MSX-2 from human recombinant adenosine A2A receptor expressed in CHO cells. The format is cell-based.
For data set [5], the system named is Rattus norvegicus. The experiment in a line: Anticonvulsant activity in Sprague-Dawley albino rat assessed as protection against maximal electroshock-induced seizures at 30 mg/kg, po after 4 hrs. The class given is functional, organism-based. More on the design: dose 30 mg/kg. In short, it runs like this: (§2)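 Male Sprague-Dawley albino rats (100–150 g), groups of 4. Oral suspension in 0.5% methylcellulose/water. Protection assessed by maximal electroshock or subcutaneous pentylenetetrazole; motor impairment by rotorod. Time points 0.25–4 h. Value is protected (or toxic)/tested animals.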

Data set [6] relates to Mus musculus. The experiment in a line: Neurotoxicity in F1 albino mouse assessed as minimal motor impairment at 300 mg/kg, ip after 0.25 hrs by rotorod test. The class given is toxicity, organism-based. The note with it: in vivo. More on the design: dose 300 mg/kg, route intraperitoneal. In short, it runs like this:
as §1

The target in data set [7] is T2, Adenosine receptor A1 (Rattus norvegicus, UniProt P25099).
T2 sequence (P25099 whole entry): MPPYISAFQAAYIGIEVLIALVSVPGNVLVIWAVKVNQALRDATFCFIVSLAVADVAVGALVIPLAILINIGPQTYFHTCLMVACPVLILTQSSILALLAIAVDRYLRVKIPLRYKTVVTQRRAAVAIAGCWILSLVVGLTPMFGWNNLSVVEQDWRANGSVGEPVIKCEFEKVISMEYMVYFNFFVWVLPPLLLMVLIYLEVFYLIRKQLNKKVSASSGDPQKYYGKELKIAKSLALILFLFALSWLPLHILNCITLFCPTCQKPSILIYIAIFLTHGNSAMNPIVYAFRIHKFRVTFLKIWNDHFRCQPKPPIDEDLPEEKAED
The experiment in a line: Displacement of [3H]CCPA from adenosine A1 receptor in rat brain cortical membrane. The format is cell membranes.

Data set [8] concerns Rattus norvegicus. The experiment in a line: Neurotoxicity in Sprague-Dawley albino rat assessed as minimal motor impairment at 30 mg/kg, po after 0.5 hrs by rotorod test. The class given is toxicity, organism-based. More on the design: dose 30 mg/kg, route oral. As to conditions: in vivo. In short, it runs like this:
as §2

For a further data set, the target named is T3, Adenosine receptor A2b (Homo sapiens, UniProt P29275).
T3 sequence (P29275 whole entry): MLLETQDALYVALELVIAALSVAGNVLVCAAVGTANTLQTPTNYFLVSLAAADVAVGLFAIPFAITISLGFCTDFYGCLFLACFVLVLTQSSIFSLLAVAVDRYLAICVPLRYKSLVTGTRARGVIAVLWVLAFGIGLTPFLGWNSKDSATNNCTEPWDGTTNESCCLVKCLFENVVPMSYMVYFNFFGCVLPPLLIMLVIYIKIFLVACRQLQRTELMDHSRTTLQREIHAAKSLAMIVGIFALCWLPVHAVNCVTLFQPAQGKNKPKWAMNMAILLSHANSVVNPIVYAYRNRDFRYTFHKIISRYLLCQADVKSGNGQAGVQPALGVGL
The experiment in a line: Displacement of [3H]ZM241385 from human adenosine A2B receptor expressed in CHO cells. The class given is cell-based.

Data set [9] has as its system Mus musculus. The experiment in a line: Anticonvulsant activity in F1 albino mouse assessed as protection against subcutaneous pentylenetetrazole-induced seizures at 100 mg/kg, ip after 0.5 hrs. The class given is functional, organism-based. More on the design: dose 100 mg/kg. In short, it runs like this: as §1
In data set [10] the test system is Mus musculus. The experiment in a line: Anticonvulsant activity in F1 albino mouse assessed as protection against subcutaneous pentylenetetrazole-induced seizures at 300 mg/kg, ip after 1 hr. The format is functional, organism-based. More on the design: dose 300 mg/kg. In outline:
as §1

For data set [11], the target named is T4, Adenosine receptor A1 (Homo sapiens, UniProt P30542).
T4 sequence (P30542 whole entry): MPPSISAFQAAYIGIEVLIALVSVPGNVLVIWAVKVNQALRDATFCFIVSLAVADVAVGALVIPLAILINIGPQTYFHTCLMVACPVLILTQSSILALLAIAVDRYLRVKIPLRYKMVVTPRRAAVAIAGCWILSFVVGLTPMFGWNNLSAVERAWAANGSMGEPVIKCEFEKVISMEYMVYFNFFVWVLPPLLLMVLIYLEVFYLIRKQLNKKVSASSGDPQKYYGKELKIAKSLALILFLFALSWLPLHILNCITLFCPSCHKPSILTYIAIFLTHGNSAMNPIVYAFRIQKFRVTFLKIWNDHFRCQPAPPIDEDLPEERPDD
The data set can be described thus: Displacement of [3H]CCPA from human recombinant adenosine A1 receptor expressed in CHO cells. The class given is cell-based.

Data set [12] has as its system Mus musculus. The data set can be described thus: Anticonvulsant activity in F1 albino mouse assessed as protection against maximal electroshock-induced seizures at 300 mg/kg, ip after 0.5 hrs. The format is functional, organism-based. More on the design: dose 300 mg/kg. In outline:
as §1

Data set [13] deals with Rattus norvegicus. The data set can be described thus: Neurotoxicity in Sprague-Dawley albino rat assessed as minimal motor impairment at 30 mg/kg, po after 1 hr by rotorod test. The format is toxicity, organism-based. More on the design: dose 30 mg/kg, route oral. The note with it: in vivo. In short, it runs like this:
as §2

For data set [14], the species on record is Rattus norvegicus. The data set can be described thus: Selectivity ratio of Ki for adenosine A1 receptor in rat brain cortical membrane to Ki for adenosine A2A receptor in rat brain striatal membrane. The format is cell membranes. In outline: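 Ki ratios from radioligand competition binding. Rat A1 used brain cortical membranes and rat A2A used brain striatal membranes. Human A1 and A2A used membranes of CHO cells expressing the receptors. A1 radioligand [³H]CCPA; A2A radioligand [³H]MSX-2. Potent compounds were tested at 6–7 concentrations spanning 3 orders of magnitude.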

The subject of data set [15] is Rattus norvegicus. The experiment in a line: Anticonvulsant activity in Sprague-Dawley albino rat assessed as protection against subcutaneous pentylenetetrazole-induced seizures at 50 mg/kg, po after 4 hrs. More on the design: dose 50 mg/kg. The format is functional, organism-based. In short, it runs like this: as §2
The test system of data set [16] is Rattus norvegicus. The data set can be described thus: Neurotoxicity in Sprague-Dawley albino rat assessed as minimal motor impairment at 30 mg/kg, po after 0.25 hrs by rotorod test. The format is toxicity, organism-based. More on the design: dose 30 mg/kg, route oral. The note with it: in vivo. In short, it runs like this: as §2
Data set [17] has as its system Mus musculus. The experiment in a line: Anticonvulsant activity in F1 albino mouse assessed as protection against subcutaneous pentylenetetrazole-induced seizures at 300 mg/kg, ip after 0.25 hrs. The class given is functional, organism-based. More on the design: dose 300 mg/kg. In outline:
as §1

The test system of data set [18] is Rattus norvegicus. The data set can be described thus: Anticonvulsant activity in Sprague-Dawley albino rat assessed as protection against subcutaneous pentylenetetrazole-induced seizures at 50 mg/kg, po after 1 hr. The class given is functional, organism-based. More on the design: dose 50 mg/kg. In outline: as §2
Data set [19] concerns Mus musculus. The experiment in a line: Anticonvulsant activity in F1 albino mouse assessed as protection against maximal electroshock-induced seizures at 100 mg/kg, ip after 0.25 hrs. The class given is functional, organism-based. More on the design: dose 100 mg/kg. In short, it runs like this: as §1

T1 sequence (P29274 whole entry): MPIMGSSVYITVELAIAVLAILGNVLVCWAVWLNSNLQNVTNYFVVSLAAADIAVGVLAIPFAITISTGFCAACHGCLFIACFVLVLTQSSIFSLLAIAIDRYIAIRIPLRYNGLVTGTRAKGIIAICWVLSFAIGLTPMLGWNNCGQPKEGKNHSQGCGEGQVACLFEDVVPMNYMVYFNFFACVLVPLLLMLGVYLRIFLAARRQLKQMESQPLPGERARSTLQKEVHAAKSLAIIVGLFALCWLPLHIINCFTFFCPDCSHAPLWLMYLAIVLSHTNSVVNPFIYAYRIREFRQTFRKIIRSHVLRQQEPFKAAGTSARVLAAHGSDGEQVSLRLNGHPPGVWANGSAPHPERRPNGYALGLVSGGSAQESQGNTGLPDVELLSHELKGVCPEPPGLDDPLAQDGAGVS

With `Cn1c(=O)c2c(nc3n2CCCN3CC2CC2)n(C)c1=O`, the Activity result with Rattus norvegicus [1], in the data set on Mus musculus [6], with Rattus norvegicus [8], with Rattus norvegicus [13] and with Rattus norvegicus [16] was “Non-toxic” in each case. Moreover, at Adenosine receptor A2a [2], the antagonist equilibrium constant (Kb) came to 220 nM. The result in the data set on Mus musculus [3], with Rattus norvegicus [5], in the data set with Mus musculus [10], in the data set with Rattus norvegicus [15], with Mus musculus [17] and in the data set on Rattus norvegicus [18] was inactive. The Ki amounted to 417 nM on Adenosine receptor A2a [4], 2390 nM on Adenosine receptor A1 [7], 12500 nM at Adenosine receptor A2b and 7130 nM at Adenosine receptor A1 [11]. Also, the result in the data set on Mus musculus [9], with Mus musculus [12] and in the data set with Mus musculus [19] was Active. Further, the Ratio Ki in the data set listed under Rattus norvegicus [14] was 2.
